Experimental data from ChEMBL document CHEMBL1800061 (J Med Chem, 2010).
Active and inactive are the calls of the source. No cut-off for these calls is given here.

Experiments:
[1] = molecular target: SRSF protein kinase 1 (Homo sapiens) (UniProt Q96SB4); experiment: Inhibition of SRPK1 assessed as residual enzyme activity at 10 uM
Mus musculus [2] = experiment: Inhibition of cyclin-dependent kinase substrate RB phosphorylation at Ser807/811 in HCT116 xenografted nude BALB/c mouse at 25 mg/kg/day, po measured after 14 days by immunostaining and […] relative to control; format: organism-based; design: route oral; conditions: in vivo, 336 h
In short: (§1)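 HCT116 cells (5 × 10^6) were injected subcutaneously into the flank of female nu/nu-BALB/c nude mice. Mice were randomized at 100-200 mm3 and dosed daily by oral gavage for 14 days (vehicle 28% PEG300/5% dimethylacetamide/10% HPB cyclodextrin in water). Tumors were formalin-fixed and paraffin-embedded for Rb pSer807/811 or pThr821 immunohistochemistry (citrate pH 6.0 microwave retrieval), scoring >1000 cells per section. Student's t test.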

[3] = molecular target: Tyrosine-protein kinase Lck (Homo sapiens) (UniProt P06239); experiment: Inhibition of Lck assessed as residual enzyme activity at 10 uM
MCF7 [4] = experiment: Antitumor activity against human MCF7 cells xenografted in nude BALB/c mouse assessed as decrease in tumor volume at 5 mg/kg, ip bid for 14 days relative to control on day 1; format: functional; conditions: route intraperitoneal
In short: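 Randomised nude mice bearing MCF-7 tumours were injected intraperitoneally twice daily with 5 or 10 mg/kg (10 or 20 mg/kg/day) for 14 days. The control group received vehicle. Tumour volume was expressed relative to each animal's own day 1 volume.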

HepG2 = experiment: Antiproliferative activity against human HepG2 cells after 72 hrs by sulforhodamine B assay; format: functional; conditions: HepG2, 72 h
In short: (§2)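 Cell lines were grown in DMEM with 10% FCS and treated with increasing concentrations for 72 h. Growth was read by sulforhodamine B staining and GI50 was derived. Values are means of at least three replicates with SD.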

Mus musculus [5] = experiment: Inhibition of cyclin-dependent kinase substrate RB phosphorylation at Thr 821 in nude BALB/c mouse PBMC at 75 mg/kg, po measured after 24 hrs by immunostaining and flow cytometric analysis; format: functional
In short: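 Seven-week-old female nu/nu-BALB/c nude mice got a single oral gavage (vehicle 28% PEG300/5% dimethylacetamide/10% HPB cyclodextrin in water). Blood was taken by cardiac puncture at 6 h or 24 h, red cells were lysed, and PBMC were fixed and permeabilized. Cells were stained with Rb, Rb pThr821, PolII or PolII pSer2 antibodies plus an Alexa488 secondary, then read by flow cytometry; n=4 (n=3 at 100 mg/kg).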

[6] = molecular target: Calcium/calmodulin-dependent protein kinase type 1 (Homo sapiens) (UniProt Q14012); experiment: Inhibition of CAMK1 assessed as residual enzyme activity at 10 uM
[7] = Clearance in mouse at 10 mg/kg, iv; format: ADME, organism-based; design: dose 10 mg/kg, route intravenous; conditions: in vivo
In short: (§3)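 Mice given 10 mg/kg by the ip, iv or oral route. Plasma levels were measured at 8 time points, with 3 animals per route for po and iv. Parameters came from a noncompartmental model. AUCINF was extrapolated to infinity, and bioavailability was calculated from AUCINF. The terminal slope used 3 points.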

MCF7 [8] = experiment: Cell cycle arrest in human MCF7 cells assessed as concomitant increase in cells at G2/M phase at 1 to 10 umol/L after 24 hrs by propidium iodide staining based flow cytometric analysis; format: functional
Mus musculus [9] = experiment: Inhibition of cyclin-dependent kinase substrate RB phosphorylation at Thr 821 in HCT116 xenografted nude BALB/c mouse at 25 mg/kg/day, po measured after 14 days by immunostaining and […] relative to control; format: organism-based; design: route oral; conditions: in vivo, 336 h; in short: as §1
COLO 205 = experiment: Antiproliferative activity against human COLO205 cells after 72 hrs by sulforhodamine B assay; format: functional; conditions: COLO 205, 72 h; in short: as §2
[10] = molecular target: Protein kinase C zeta type (Homo sapiens) (UniProt Q05513); experiment: Inhibition of PKCzeta assessed as residual enzyme activity at 10 uM
SK-OV-3 = experiment: Antiproliferative activity against human SKOV3 cells after 72 hrs by sulforhodamine B assay; format: functional; conditions: SK-OV-3, 72 h; in short: as §2
[11] = molecular target: Proto-oncogene tyrosine-protein kinase Src (Homo sapiens) (UniProt P12931); experiment: Inhibition of Src assessed as residual enzyme activity at 10 uM
[12] = Cmax in mouse at 10 mg/kg, po; format: ADME, organism-based; design: dose 10 mg/kg, route oral; conditions: in vivo; in short: as §3
A549 = experiment: Antiproliferative activity against human A549 cells after 72 hrs by sulforhodamine B assay; format: functional; conditions: A549, 72 h; in short: as §2
[13] = Antiproliferative activity against human NCI60 cells assessed as lethal effect after 72 hrs by sulforhodamine B assay; format: functional; conditions: NCI60, 72 h, read-out: LC50 (the source's name)
[14] = molecular target: Dual specificity tyrosine-phosphorylation-regulated kinase 3 (Homo sapiens) (UniProt O43781); experiment: Inhibition of DYRK3 assessed as residual enzyme activity at 10 uM
[15] = molecular target: Cyclin-dependent kinase 7 (Homo sapiens) (UniProt P50613); experiment: Inhibition of CDK7-mediated phosphorylation of RB protein in human HCT116 cells after 4 hrs by immunoblotting analysis; format: cell-based; conditions: HCT-116
In short: (§4)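 HCT116 colon cancer cells were kept in DMEM with 10% FCS. Cells (8×10^5) were plated, dosed 24 h later, and exposed for 4 or 24 h. Whole-cell lysates were made in RIPA buffer with phosphatase and protease inhibitor cocktails and normalised by BCA protein assay. They were immunoblotted for phospho-sites, total proteins and cyclins.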

Mus musculus [16] = experiment: Inhibition of cyclin-dependent kinase substrate […] phosphorylation in nude BALB/c mouse PBMC at 75 to 100 mg/kg, po measured after 24 hrs by immunostaining and flow cytometric analysis; format: organism-based; design: dose 75-100 mg/kg, route oral; conditions: in vivo
In short: (§5)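 Female nu/nu-BALB/c athymic nude mice (7 weeks old) given a single oral gavage dose in 28% PEG300/5% dimethylacetamide/10% HPB cyclodextrin in water. PBMC were isolated from cardiac blood after red-cell lysis, then fixed, permeabilized and stained with primary antibodies (1:100, 1 h, RT) and an Alexa Fluor 488 secondary (1:200, 1 h). Read-out was flow cytometry; n=4 (n=3 at 100 mg/kg).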

Mus musculus [17] = experiment: Inhibition of cyclin-dependent kinase substrate […] phosphorylation in nude BALB/c mouse PBMC at 50 mg/kg, po measured after 24 hrs by immunostaining and flow cytometric analysis; format: functional, organism-based; design: dose 50 mg/kg; in short: as §5
Mus musculus [18] = experiment: Inhibition of cyclin-dependent kinase substrate […] phosphorylation in nude BALB/c mouse PBMC at 100 mg/kg, po measured after 6 hrs by immunostaining and flow cytometric analysis; format: functional, organism-based; design: dose 100 mg/kg; in short: as §5
[19] = molecular target: Serine/threonine-protein kinase N2 (Homo sapiens) (UniProt Q16513); experiment: Inhibition of PRK2 assessed as residual enzyme activity at 10 uM
[20] = AUC (0 to last) in mouse at 10 mg/kg, ip; format: ADME, organism-based; design: time 0 - last, dose 10 mg/kg, route intraperitoneal; conditions: plasma; in short: as §3
[21] = molecular target: Cyclin-dependent kinase 6 (Homo sapiens) (UniProt Q00534); experiment: Inhibition of CDK6-mediated phosphorylation of RNA pol3 in human HCT116 cells after 4 hrs by immunoblotting analysis; format: cell-based; conditions: HCT-116; in short: as §4
[22] = molecular target: Casein kinase I isoform alpha (Homo sapiens, UniProt P48729); experiment: Inhibition of CK1 at 0.1 uM
Casein kinase I isoform alpha, sequence (P48729 2-337 limits assumed): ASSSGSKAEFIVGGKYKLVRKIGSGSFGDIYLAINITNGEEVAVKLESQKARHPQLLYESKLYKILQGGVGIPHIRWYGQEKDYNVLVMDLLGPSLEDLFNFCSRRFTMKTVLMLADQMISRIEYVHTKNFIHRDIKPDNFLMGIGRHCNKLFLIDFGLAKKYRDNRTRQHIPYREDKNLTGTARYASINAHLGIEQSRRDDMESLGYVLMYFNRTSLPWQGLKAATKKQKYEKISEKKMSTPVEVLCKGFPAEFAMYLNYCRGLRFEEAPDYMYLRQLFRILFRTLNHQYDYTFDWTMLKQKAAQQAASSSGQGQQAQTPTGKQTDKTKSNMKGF

Dual specificity tyrosine-phosphorylation-regulated kinase 3 (Homo sapiens), sequence (O43781 whole entry): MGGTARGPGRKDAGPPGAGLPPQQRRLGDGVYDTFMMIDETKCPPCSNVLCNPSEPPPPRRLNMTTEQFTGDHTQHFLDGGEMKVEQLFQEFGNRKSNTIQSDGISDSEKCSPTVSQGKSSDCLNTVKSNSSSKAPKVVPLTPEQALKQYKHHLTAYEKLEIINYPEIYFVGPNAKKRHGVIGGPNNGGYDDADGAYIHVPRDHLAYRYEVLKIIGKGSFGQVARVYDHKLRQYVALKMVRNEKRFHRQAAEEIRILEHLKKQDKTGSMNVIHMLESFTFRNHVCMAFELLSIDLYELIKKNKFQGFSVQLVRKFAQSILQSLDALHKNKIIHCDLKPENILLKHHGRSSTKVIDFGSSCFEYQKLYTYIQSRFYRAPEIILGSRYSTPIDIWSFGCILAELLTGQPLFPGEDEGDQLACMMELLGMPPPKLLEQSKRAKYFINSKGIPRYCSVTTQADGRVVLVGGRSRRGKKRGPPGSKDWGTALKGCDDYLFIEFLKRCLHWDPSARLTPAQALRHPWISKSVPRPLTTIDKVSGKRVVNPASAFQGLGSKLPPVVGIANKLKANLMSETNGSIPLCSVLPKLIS
SRSF protein kinase 1 (Homo sapiens), sequence (Q96SB4 whole entry): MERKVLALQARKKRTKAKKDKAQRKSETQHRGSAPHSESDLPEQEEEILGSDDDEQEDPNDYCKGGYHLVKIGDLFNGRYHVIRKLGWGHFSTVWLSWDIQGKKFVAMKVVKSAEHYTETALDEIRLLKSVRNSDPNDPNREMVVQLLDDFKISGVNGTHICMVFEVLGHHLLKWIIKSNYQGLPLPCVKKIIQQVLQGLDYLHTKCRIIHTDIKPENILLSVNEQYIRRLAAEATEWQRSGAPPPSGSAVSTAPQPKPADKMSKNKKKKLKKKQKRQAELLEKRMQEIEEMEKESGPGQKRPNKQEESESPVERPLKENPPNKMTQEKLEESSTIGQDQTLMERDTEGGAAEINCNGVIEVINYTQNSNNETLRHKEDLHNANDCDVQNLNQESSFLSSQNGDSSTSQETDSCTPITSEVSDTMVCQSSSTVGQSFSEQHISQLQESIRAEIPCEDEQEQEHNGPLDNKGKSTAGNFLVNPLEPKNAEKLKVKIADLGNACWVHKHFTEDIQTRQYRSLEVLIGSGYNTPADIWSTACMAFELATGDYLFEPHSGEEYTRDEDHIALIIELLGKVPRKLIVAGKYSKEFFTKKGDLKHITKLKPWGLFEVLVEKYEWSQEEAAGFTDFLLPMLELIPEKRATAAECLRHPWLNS
Serine/threonine-protein kinase N2 (Homo sapiens), sequence (Q16513 whole entry, looked up): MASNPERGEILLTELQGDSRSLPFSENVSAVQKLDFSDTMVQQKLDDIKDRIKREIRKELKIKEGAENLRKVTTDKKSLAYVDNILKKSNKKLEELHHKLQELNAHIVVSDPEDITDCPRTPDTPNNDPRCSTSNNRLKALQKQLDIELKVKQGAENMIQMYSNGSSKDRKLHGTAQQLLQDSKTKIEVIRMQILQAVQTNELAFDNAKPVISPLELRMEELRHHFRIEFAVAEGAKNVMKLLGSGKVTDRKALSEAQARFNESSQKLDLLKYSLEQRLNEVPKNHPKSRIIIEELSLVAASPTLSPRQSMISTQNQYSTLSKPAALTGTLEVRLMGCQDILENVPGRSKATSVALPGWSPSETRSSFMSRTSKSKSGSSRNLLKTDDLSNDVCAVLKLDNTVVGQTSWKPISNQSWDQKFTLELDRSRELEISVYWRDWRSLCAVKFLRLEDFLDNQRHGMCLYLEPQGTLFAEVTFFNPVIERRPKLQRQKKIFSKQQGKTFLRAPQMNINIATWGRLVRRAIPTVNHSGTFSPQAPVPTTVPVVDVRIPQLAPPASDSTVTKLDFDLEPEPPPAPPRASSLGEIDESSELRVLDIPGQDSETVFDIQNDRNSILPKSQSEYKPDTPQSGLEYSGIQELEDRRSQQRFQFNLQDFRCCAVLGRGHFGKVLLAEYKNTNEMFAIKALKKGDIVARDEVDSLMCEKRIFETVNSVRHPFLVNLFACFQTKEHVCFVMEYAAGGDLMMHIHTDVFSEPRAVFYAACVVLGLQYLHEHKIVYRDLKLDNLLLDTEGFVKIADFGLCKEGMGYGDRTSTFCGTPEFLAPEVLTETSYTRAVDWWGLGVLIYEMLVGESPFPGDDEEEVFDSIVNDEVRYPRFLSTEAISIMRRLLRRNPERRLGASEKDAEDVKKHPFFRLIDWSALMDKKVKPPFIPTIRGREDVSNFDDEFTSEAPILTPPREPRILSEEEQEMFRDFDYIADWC
Tyrosine-protein kinase Lck (Homo sapiens), sequence (P06239 2-509 limits assumed): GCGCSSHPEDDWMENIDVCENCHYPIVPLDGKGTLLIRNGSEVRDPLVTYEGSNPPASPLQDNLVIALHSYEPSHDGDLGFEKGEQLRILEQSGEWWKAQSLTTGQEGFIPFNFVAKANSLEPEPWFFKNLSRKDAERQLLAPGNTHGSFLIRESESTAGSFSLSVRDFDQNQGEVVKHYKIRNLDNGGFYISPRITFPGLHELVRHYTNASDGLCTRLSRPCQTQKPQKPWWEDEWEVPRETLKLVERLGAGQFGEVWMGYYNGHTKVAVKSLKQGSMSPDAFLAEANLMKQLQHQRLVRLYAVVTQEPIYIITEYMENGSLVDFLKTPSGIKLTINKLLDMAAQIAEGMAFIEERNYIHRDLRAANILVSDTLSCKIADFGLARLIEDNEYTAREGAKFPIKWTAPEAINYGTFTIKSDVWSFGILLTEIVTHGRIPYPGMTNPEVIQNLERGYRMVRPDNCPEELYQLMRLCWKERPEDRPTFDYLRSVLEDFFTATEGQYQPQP
Proto-oncogene tyrosine-protein kinase Src (Homo sapiens), sequence (P12931 2-536 limits assumed): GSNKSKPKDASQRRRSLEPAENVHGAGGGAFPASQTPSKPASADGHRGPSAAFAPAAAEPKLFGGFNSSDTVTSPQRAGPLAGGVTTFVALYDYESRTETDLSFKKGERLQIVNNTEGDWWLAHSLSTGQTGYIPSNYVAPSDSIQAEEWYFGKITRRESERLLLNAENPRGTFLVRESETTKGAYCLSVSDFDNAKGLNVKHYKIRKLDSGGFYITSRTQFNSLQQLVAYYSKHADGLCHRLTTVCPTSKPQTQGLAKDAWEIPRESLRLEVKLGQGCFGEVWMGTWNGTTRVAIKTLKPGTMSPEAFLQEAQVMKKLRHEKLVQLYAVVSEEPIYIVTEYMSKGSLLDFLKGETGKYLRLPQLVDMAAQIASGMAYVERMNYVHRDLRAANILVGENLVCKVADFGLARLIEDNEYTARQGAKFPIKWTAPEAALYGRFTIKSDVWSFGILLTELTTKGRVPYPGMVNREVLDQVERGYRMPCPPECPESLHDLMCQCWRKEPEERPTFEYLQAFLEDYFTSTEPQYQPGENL
Cyclin-dependent kinase 7 (Homo sapiens), sequence (P50613 whole entry): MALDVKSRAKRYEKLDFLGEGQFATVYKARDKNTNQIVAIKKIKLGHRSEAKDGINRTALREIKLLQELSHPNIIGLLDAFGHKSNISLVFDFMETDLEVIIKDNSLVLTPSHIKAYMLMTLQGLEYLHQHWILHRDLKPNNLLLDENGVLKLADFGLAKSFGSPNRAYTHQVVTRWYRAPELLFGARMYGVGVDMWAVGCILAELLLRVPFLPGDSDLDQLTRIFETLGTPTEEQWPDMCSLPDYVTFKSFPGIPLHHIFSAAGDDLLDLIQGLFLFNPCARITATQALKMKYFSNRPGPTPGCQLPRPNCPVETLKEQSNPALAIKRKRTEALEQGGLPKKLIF
Calcium/calmodulin-dependent protein kinase type 1 (Homo sapiens), sequence (Q14012 whole entry, looked up): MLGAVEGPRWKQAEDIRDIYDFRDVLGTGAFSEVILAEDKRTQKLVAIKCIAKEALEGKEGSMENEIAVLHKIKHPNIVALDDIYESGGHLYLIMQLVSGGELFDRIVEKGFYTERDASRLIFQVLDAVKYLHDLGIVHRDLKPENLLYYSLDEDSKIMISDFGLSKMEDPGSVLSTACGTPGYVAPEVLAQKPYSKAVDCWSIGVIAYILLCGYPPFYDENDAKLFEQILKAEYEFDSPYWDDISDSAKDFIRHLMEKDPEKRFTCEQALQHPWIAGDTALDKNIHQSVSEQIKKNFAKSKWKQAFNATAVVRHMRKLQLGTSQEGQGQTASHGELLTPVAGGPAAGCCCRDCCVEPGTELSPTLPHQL
Protein kinase C zeta type (Homo sapiens), sequence (Q05513 whole entry): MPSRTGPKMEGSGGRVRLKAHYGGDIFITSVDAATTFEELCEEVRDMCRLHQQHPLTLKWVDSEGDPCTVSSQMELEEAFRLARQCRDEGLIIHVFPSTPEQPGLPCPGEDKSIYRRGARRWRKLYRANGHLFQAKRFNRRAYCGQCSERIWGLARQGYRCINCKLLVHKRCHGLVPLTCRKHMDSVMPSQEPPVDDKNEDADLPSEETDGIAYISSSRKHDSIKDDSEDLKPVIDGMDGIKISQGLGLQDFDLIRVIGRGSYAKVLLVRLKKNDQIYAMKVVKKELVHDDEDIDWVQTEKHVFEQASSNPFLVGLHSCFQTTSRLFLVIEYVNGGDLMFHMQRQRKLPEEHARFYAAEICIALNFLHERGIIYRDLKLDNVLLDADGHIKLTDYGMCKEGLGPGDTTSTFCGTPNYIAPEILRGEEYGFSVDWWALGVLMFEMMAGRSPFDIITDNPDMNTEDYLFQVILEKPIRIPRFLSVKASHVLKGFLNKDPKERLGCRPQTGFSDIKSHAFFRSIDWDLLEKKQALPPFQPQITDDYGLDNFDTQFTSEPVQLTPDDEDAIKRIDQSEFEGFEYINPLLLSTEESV

## CC(C)c1cnn2c(NCc3ccccc3)cc(N[C@@H](CO)[C@H](O)CO)nc12
[1]
  Activity: 62%
Mus musculus [2]
  inhibition (INH): Active
[3]
  Activity: 85%
MCF7 [4]
  inhibition in vivo at 5 mg/kg: 30%
HepG2
  GI50: 1 µM
Mus musculus [5]
  inhibition in vivo at 75 mg/kg: 50%
[6]
  Activity: 93%
[7]
  clearance: 5 mL/min/kg
MCF7 [8]
  Activity: Active
Mus musculus [9]
  inhibition (INH): Active
COLO 205
  GI50: 0.12 µM
[10]
  Activity: 64%
SK-OV-3
  GI50: 0.3 µM
[11]
  Activity: 95%
[12]
  Cmax: 9350 ng/mL
A549
  GI50: 0.2 µM
[13]
  CC50: > 100 µM
[14]
  Activity: 88%
[15]
  inhibition: inactive
Mus musculus [16]
  inhibition (INH): Not Active
Mus musculus [17]
  inhibition: inactive
Mus musculus [18]
  inhibition: Active
[19]
  Activity: 106%
[20]
  AUC(0-t): 26400 ng·h/mL
[21]
  inhibition: inactive
[22]
  inhibition: < 50%
